Measured values from different studies.
Compare with care: the assays were run in different laboratories.
FAAH: Fatty-acid amide hydrolase 1 (FAAH, Homo sapiens, UniProt O00519)
HLA class I histocompatibility antigen, B alpha chain: HLA class I histocompatibility antigen, B alpha chain (Homo sapiens, UniProt P01889)
blaNDM-1: Metallo-beta-lactamase type 2 (blaNDM-1, Klebsiella pneumoniae, UniProt C7C422)
HTR2B: 5-hydroxytryptamine receptor 2B (HTR2B, Homo sapiens, UniProt P41595)

For `COc1nn([C@@H](C)c2ccc(CC(C)C)cc2)c(=O)o1`, the IC50 was 0.011 µM (FAAH; enzyme activity, inhibitor; cell membranes).
`CC[C@H](C)[C@H](NC(=O)[C@H](CCCNC(=N)N)NC(=O)[C@H](CC(C)C)NC(=O)[C@@H](N)Cc1ccccc1)C(=O)N[C@@H](CCCNC(=N)N)C(=O)N1CCC[C@H]1C(=O)N[C@@H](CCCCN)C(=O)O` gave an IC50 of 0.14 µM (B2 bradykinin receptor (BDKRB2, Homo sapiens, UniProt P30411); ligand displacement, radioligand).
`CC(C)[C@H](NC(=O)[C@@H](NC(=O)[C@H](CCC(=O)O)NC(=O)[C@@H](NC(=O)[C@H](Cc1ccccc1)NC(=O)[C@H](C)NC(=O)[C@H](CO)NC(=O)[C@@H](NC(=O)[C@@H](N)CO)[C@@H](C)O)C(C)C)[C@@H](C)O)C(=O)O` has an IC50 of 8.86 µM (HLA class I histocompatibility antigen, B alpha chain; ligand displacement, radioligand).
The IC50 of `COCCn1c2nc(=O)n(-c3ccccc3)c(=O)c-2nc2ccccc21` is reported as 35.5 µM (mRNA cap guanine-N(7) methyltransferase (RNMT, Homo sapiens, UniProt O43148); enzyme activity, inhibitor).
With `CCCCCNC(=N)N/N=C/c1c[nH]c2ccc(OC)cc12` the IC50 was 0.197 µM (5-hydroxytryptamine receptor 2C (HTR2C, Homo sapiens, UniProt P28335); ligand displacement, radioligand).
`Fc1ccc(CC(c2ccccc2)N2CCCC2)cc1` (stereo not shown) gave an IC50 of greater than 10 µM (Sigma intracellular receptor 2 (Tmem97, Rattus norvegicus, UniProt Q5U3Y7); ligand displacement, radioligand).
`O=C(O)C1CSC(C(=O)O)N1` (stereo not shown) has an IC50 of 55 µM (blaNDM-1; enzyme activity, inhibitor, fluorescence).
`Ic1ccccc1CN[C@@H]1C2CCN(CC2)[C@@H]1C(c1ccccc1)c1ccccc1` (racemic) has an IC50 of 0.00262 µM (Substance-P receptor (TACR1, Homo sapiens, UniProt P25103); ligand displacement, radioligand).
`CCN(CC)C(=O)N[C@@H]1C[C@@H]2c3cccc4[nH]cc(c34)C[C@H]2N(C)C1` gave an IC50 of greater than 30 µM (blaNDM-1; enzyme activity, inhibitor).
The IC50 of `COc1cc(CC(C)N)c(OC)cc1I` (racemic) is reported as 0.0031 µM (HTR2B; ligand displacement, radioligand).
The IC50 of `c1ccc(CNCc2ccccn2)nc1` is reported as 2.6 µM (blaNDM-1; enzyme activity, inhibitor, fluorescence).
With `CN(Cc1ccccc1)C(=O)Oc1nsnc1N1CCCCC1` the IC50 was 0.0631 µM (FAAH; enzyme activity, inhibitor; cell membranes).
`CC[C@H](C)[C@H](NC(=O)[C@@H](NC(=O)[C@@H](NC(=O)[C@H](CC(N)=O)NC(=O)[C@@H](NC(=O)[C@H](CO)NC(=O)[C@H](CC(N)=O)NC(=O)[C@H](CC(C)C)NC(=O)[C@@H](N)Cc1ccc(O)cc1)[C@@H](C)O)C(C)C)[C@@H](C)O)C(=O)O` has an IC50 of 7.93 µM (HLA class I histocompatibility antigen, B alpha chain; ligand displacement, radioligand).
`C[C@H](NC(=O)[C@@H](CCC(=O)O)NC(=O)CN1CCN(CC(=O)O)CCN(CC(=O)O)CCN(CC(=O)O)CC1)C(=O)N[C@@H](Cc1ccc(O)cc1)C(=O)NCC(=O)N[C@@H](Cc1c[nH]c2ccccc12)C(=O)N[C@H](C(=O)N[C@@H](CC(=O)O)C(=O)N[C@@H](Cc1cccc2ccccc12)C(N)=O)c1ccccc1` gave an IC50 of 0.184 µM (Gastrin/cholecystokinin type B receptor (CCKBR, Homo sapiens, UniProt P32239); ligand displacement, radioligand).
With `CSCC[C@H](NC(=O)[C@@H](NC(=O)[C@@H](NC(=O)[C@H](CC(C)C)NC(=O)[C@H](CC(N)=O)NC(=O)[C@H](CC(N)=O)NC(=O)[C@@H](NC(=O)[C@H](C)NC(=O)[C@@H](N)CC(C)C)[C@@H](C)O)C(C)C)C(C)C)C(=O)O` the IC50 was 0.055 µM (HLA class I histocompatibility antigen, B alpha chain; ligand displacement, radioligand).
`CCCCCCCCCCCCCCC(Br)C(=O)O` (stereo not shown) gave an IC50 of 5.33 µM (Palmitoyltransferase ZDHHC20 (ZDHHC20, Homo sapiens, UniProt Q5W0Z9); enzyme activity, inhibitor).
`CSCC[C@H](NC(=O)[C@H](CCC(N)=O)NC(=O)[C@H](C)NC(=O)[C@H](CO)NC(=O)[C@@H](N)CO)C(=O)N[C@@H](CC(N)=O)C(=O)N[C@@H](CC(C)C)C(=O)N[C@@H](CC(N)=O)C(=O)N[C@H](C(=O)N[C@@H](Cc1ccccc1)C(=O)N[C@@H](CC(C)C)C(=O)N[C@@H](CC(N)=O)C(=O)O)[C@@H](C)O` has an IC50 of greater than 1000 µM (1-deoxy-D-xylulose-5-phosphate synthase (dxs, Deinococcus radiodurans, UniProt Q9RUB5); enzyme activity, inhibitor, absorbance; pH 7.6).
`NC(=O)c1cccc(-c2cccc(OC(=O)NC3CCCCC3)c2)c1` has an IC50 of greater than 10 µM (Monoglyceride lipase (MGLL, Homo sapiens, UniProt Q99685); enzyme activity, inhibitor, absorbance).
With `CC(C)[C@H](NC(=O)[C@@H](NC(=O)[C@H](CCCNC(=N)N)NC(=O)[C@H](C)NC(=O)[C@H](C)NC(=O)[C@H](CCC(=O)O)NC(=O)[C@H](CO)NC(=O)[C@H](C)NC(=O)[C@@H](N)Cc1ccccc1)C(C)C)C(=O)O` the IC50 was 8.55 µM (HLA class I histocompatibility antigen, B alpha chain; ligand displacement, radioligand).
With `COc1ncccc1-c1cnn2ccc(N3CCN(C(=O)OC(C)C)CC3)nc12` the IC50 was 0.014 µM (BMP-2-inducible protein kinase (BMP2K, Homo sapiens, UniProt Q9NSY1); enzyme activity, inhibitor).
For `O=C(O)c1ccccn1`, the IC50 was 84 µM (blaNDM-1; enzyme activity, inhibitor, fluorescence).
With `C[C@H](N)[C@H](O)c1cccc(O)c1` the IC50 was 7.38 µM (HTR2B; calcium signal, antagonist, fluorescence).
